In ChEMBL document CHEMBL4038284, “Synthesis of novel quinoline-based 4,5-dihydro-1H-pyrazoles as potential anticancer, antifungal, antibacterial and antiprotozoal agents” (Eur J Med Chem, 2017):
In brackets after ≈: the same amount, converted by molar mass. Activity calls are given as the source filed them. The calls are words filed in the database; no cut-off is given here.

Tests used:
Cryptococcus neoformans = experiment: Growth inhibition of Cryptococcus neoformans ATCC 32264 at 3.4 ug/ml incubated for 48 hrs under dark condition by broth microdilution method relative to control; type: functional; conditions: ATCC 32264, 48 h, read-out: GI
Candida albicans = experiment: Growth inhibition of Candida albicans ATCC 10231 at 3.4 ug/ml incubated for 48 hrs under dark condition by broth microdilution method relative to control; type: functional; conditions: ATCC 10231, 48 h, read-out: GI
Staphylococcus aureus = experiment: Antibacterial activity against vancomycin-intermediate Staphylococcus aureus after 24 hrs by resazurin dye based microdilution assay; type: functional
Procedure, shortened: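 MIC taken as the lowest concentration giving visible inhibition and/or by resazurin (1 mg/mL). Gentamicin was the control. Run in duplicate, repeated at least three times.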

LOX IMVI = experiment: Growth inhibition of human LOXIMVI cells at 10 uM incubated for 48 hrs by sulforhodamine B assay; type: functional, cell-based
Procedure, shortened: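 NCI 60-line panel, single 10 μM dose. Cells were grown in RPMI-1640 with 5% FBS and 2 mM L-glutamine and pre-incubated 24 h before compound addition (DMSO stock). Exposure was 48 h at 37 °C, 5% CO2. Cells were fixed with cold TCA (10% final), stained with 0.4% SRB, bound dye dissolved in 10 mM Tris base, A515 read. Growth was taken relative to time-zero and untreated control plates.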

SNB-19 = experiment: Growth inhibition of human SNB19 cells incubated for 48 hrs by sulforhodamine B assay; type: functional; conditions: SNB-19, 48 h
Procedure, shortened: (§1)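 NCI-60 panel cells grown in RPMI-1640 with 5% FBS and 2 mM L-glutamine, preincubated 24 h at 37 °C/5% CO2. Time-zero plates were TCA-fixed at compound addition. DMSO stocks were diluted in medium and tested at five final concentrations (100, 10, 1.0, 0.1, 0.01 µM) for 48 h. Cells were TCA-fixed, stained with SRB and read at 515 nm. GI50 = 50% lower net protein increase versus control.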

K562 = experiment: Growth inhibition of human K562 cells incubated for 48 hrs by sulforhodamine B assay; type: functional; conditions: K562, 48 h
Procedure, shortened: (§2)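 NCI 60-line screen. Cells in RPMI-1640 with 5% FBS and 2 mM L-glutamine, preincubated 24 h, then time-zero plates TCA-fixed. Compounds from DMSO stocks given at five final concentrations (100, 10, 1.0, 0.1, 0.01 µM) for 48 h at 37 °C, 5% CO2. Cells fixed with 10% TCA, SRB-stained, read at 515 nm. GI50 is the concentration giving 50% lower net protein increase versus control.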

MCF7 = experiment: Growth inhibition of human MCF7 cells incubated for 48 hrs by sulforhodamine B assay; type: functional; conditions: MCF7, 48 h; procedure, shortened: as §2
RXF 393 = experiment: Growth inhibition of human RXF393 cells incubated for 48 hrs by sulforhodamine B assay; type: functional; conditions: RXF 393, 48 h
Procedure, shortened: (§3)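 Five-dose NCI SRB assay at 100, 10, 1.0, 0.1 and 0.01 μM for 48 h at 37 °C, 5% CO2. Medium was RPMI-1640 with 5% FBS and 2 mM glutamine. Time-zero plates were TCA-fixed at compound addition, A515 read after SRB staining. GI50 was solved from [(Ti−Tz)/(C−Tz)]×100 = 50. Values beyond the tested range are given as > or <.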

786-0 = experiment: Growth inhibition of human 786-0 cells incubated for 48 hrs by sulforhodamine B assay; type: functional; conditions: 786-0, 48 h
Procedure, shortened: (§4)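 NCI five-dose SRB assay (100, 10, 1.0, 0.1, 0.01 µM) with 48 h exposure in RPMI-1640 with 5% FBS and 2 mM L-glutamine. Cells fixed with TCA and stained with SRB, read at 515 nm. GI50 is the concentration where [(Ti−Tz)/(C−Tz)]×100 = 50.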

SW-620 = experiment: Growth inhibition of human SW620 cells incubated for 48 hrs by sulforhodamine B assay; type: functional; conditions: SW-620, 48 h; procedure, shortened: as §1
SK-MEL-28 = experiment: Growth inhibition of human SK-MEL-28 cells incubated for 48 hrs by sulforhodamine B assay; type: functional; conditions: SK-MEL-28, 48 h; procedure, shortened: as §1
T47D = experiment: Growth inhibition of human T47D cells incubated for 48 hrs by sulforhodamine B assay; type: functional; procedure, shortened: as §1
MOLT-4 = experiment: Growth inhibition of human MOLT4 cells incubated for 48 hrs by sulforhodamine B assay; type: functional; conditions: MOLT-4, 48 h; procedure, shortened: as §2
HCT-116 = experiment: Growth inhibition of human HCT116 cells incubated for 48 hrs by sulforhodamine B assay; type: functional; conditions: HCT-116, 48 h; procedure, shortened: as §4
HT-29 = experiment: Growth inhibition of human HT-29 cells incubated for 48 hrs by sulforhodamine B assay; type: functional; conditions: HT-29, 48 h; procedure, shortened: as §3
MDA-MB-435 = experiment: Growth inhibition of human MDA-MB-435 cells incubated for 48 hrs by sulforhodamine B assay; type: functional; conditions: MDA-MB-435, 48 h; procedure, shortened: as §3
HL-60(TB) = experiment: Growth inhibition of human HL-60(TB) cells incubated for 48 hrs by sulforhodamine B assay; type: functional; conditions: HL-60, 48 h; procedure, shortened: as §2
TK-10 = experiment: Growth inhibition of human TK10 cells incubated for 48 hrs by sulforhodamine B assay; type: functional; conditions: TK-10, 48 h; procedure, shortened: as §2
NCI/ADR-RES = experiment: Growth inhibition of human NCI/ADR-RES cells incubated for 48 hrs by sulforhodamine B assay; type: functional; conditions: read-out: LC50 (the source's name); procedure, shortened: as §2
A549 = experiment: Growth inhibition of human A549/ATCC cells incubated for 48 hrs by sulforhodamine B assay; type: functional; conditions: A549, 48 h; procedure, shortened: as §2
OVCAR-5 = experiment: Growth inhibition of human OVCAR5 cells incubated for 48 hrs by sulforhodamine B assay; type: functional; conditions: OVCAR-5, 48 h; procedure, shortened: as §2
NCI-H460 = experiment: Growth inhibition of human NCI-H460 cells incubated for 48 hrs by sulforhodamine B assay; type: functional; conditions: NCI-H460, 48 h; procedure, shortened: as §3
OVCAR-8 = experiment: Growth inhibition of human OVCAR8 cells incubated for 48 hrs by sulforhodamine B assay; type: functional; conditions: OVCAR-8, 48 h; procedure, shortened: as §3
OVCAR-4 = experiment: Growth inhibition of human OVCAR4 cells incubated for 48 hrs by sulforhodamine B assay; type: functional; conditions: OVCAR-4, 48 h; procedure, shortened: as §3
UO-31 = experiment: Growth inhibition of human UO31 cells incubated for 48 hrs by sulforhodamine B assay; type: functional; conditions: UO-31, 48 h; procedure, shortened: as §1
COLO 205 = experiment: Growth inhibition of human COLO205 cells incubated for 48 hrs by sulforhodamine B assay; type: functional; conditions: COLO 205, 48 h; procedure, shortened: as §4
Malme-3M = experiment: Growth inhibition of human MALME-3M cells incubated for 48 hrs by sulforhodamine B assay; type: functional; procedure, shortened: as §3
[1] = read-out: LC50 (the source's name)

In the case of `O=Cc1cccc(Nc2ccnc3cc(Cl)ccc23)c1`, the inhibition of growth at 3.4 µg/mL (Cryptococcus neoformans) is reported as 5.03%, the inhibition of growth at 3.4 µg/mL (Candida albicans) is reported as 1.33% and the MIC (Staphylococcus aureus) is reported as 125 mg/L (≈ 442 µM).

In the case of `Clc1ccc(C2=NN(c3ccc(Cl)cc3)C(c3cccc(Nc4ccnc5cc(Cl)ccc45)c3)C2)cc1` (stereo not drawn), the inhibition of growth at 3.4 µg/mL (Cryptococcus neoformans) is reported as 17.4%, the “growth inhibition (GI)” value (LOX IMVI) is reported as “inactive” and the inhibition of growth at 3.4 µg/mL (Candida albicans) is reported as 0%. For the same molecule, the MIC (Staphylococcus aureus) was greater than 1000 mg/L.

With `COc1ccc(C2=NN(c3ccc(Cl)cc3)C(c3cccc(Nc4ccnc5cc(Cl)ccc45)c3)C2)cc1` (stereo not drawn) the inhibition of growth at 3.4 µg/mL (Cryptococcus neoformans) was 7.99%, the “growth inhibition (GI)” value (LOX IMVI) was “inactive” and the inhibition of growth at 3.4 µg/mL (Candida albicans) was 0%. The MIC (Staphylococcus aureus) was greater than 1000 mg/L.

`COc1cccc2c1C(=O)c1c(O)c3c(c(O)c1C2=O)C[C@@](O)(C(=O)CO)C[C@@H]3O[C@H]1C[C@H](N)[C@H](O)[C@H](C)O1` [DOXORUBICIN] was tested, and the GI50 (SNB-19) was 0.04 µM, the GI50 (K562) was 0.19 µM and the CC50 (K562; [1]) was 100 µM. For the same molecule, the GI50 (MCF7) was 0.04 µM, the CC50 (MCF7; [1]) was 64.1 µM and the GI50 (RXF 393) was 0.1 µM. The GI50 (786-0) was 0.13 µM, the GI50 (SW-620) was 0.09 µM and the GI50 (SK-MEL-28) was 0.21 µM. The GI50 (T47D) was 0.06 µM, the GI50 (MOLT-4) was 0.03 µM and the CC50 (MOLT-4; [1]) was 100 µM. For the same molecule, the GI50 (HCT-116) was 0.08 µM, the GI50 (HT-29) was 0.12 µM and the GI50 (MDA-MB-435) was 0.25 µM. It also gave a GI50 (HL-60(TB)) of 0.12 µM, a GI50 (TK-10) of 0.38 µM and a CC50 (TK-10; [1]) of 90 µM. The CC50 (NCI/ADR-RES) was 100 µM, the GI50 (A549) was 0.06 µM and the GI50 (OVCAR-5) was 0.41 µM. The CC50 (OVCAR-5; [1]) was 100 µM, the GI50 (NCI-H460) was 0.02 µM and the GI50 (OVCAR-8) was 0.1 µM. For the same molecule, the GI50 (OVCAR-4) was 0.37 µM, the GI50 (UO-31) was 0.49 µM and the GI50 (COLO 205) was 0.18 µM. For the same molecule, the GI50 (Malme-3M) was 0.12 µM.

`Clc1ccc(C2=NN(c3cc(Cl)cc(Cl)c3)C(c3cccc(Nc4ccnc5cc(Cl)ccc45)c3)C2)cc1` (stereo not drawn) was tested, and the inhibition of growth at 3.4 µg/mL (Cryptococcus neoformans) was 0%, the “growth inhibition (GI)” value (LOX IMVI) was “inactive” and the inhibition of growth at 3.4 µg/mL (Candida albicans) was 1.64%. It also gave an MIC (Staphylococcus aureus) greater than 1000 mg/L.
